From PubChem BioAssay AID2560 (University of Pittsburgh Molecular Library Screening Center, 2010) come the findings set out here.

This is one part of the list. A number with no mark means an inactive call.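 The calls were made as follows: active = inhibition of at least 50% in both of the two screening runs; inconclusive = at least 50% in one run, below 50% in the other; inactive = inhibition below 50% in both runs.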

As usually defined, the inhibition is the change of the read-out against control, counted positive when it falls.

The test system of the experiment is hexokinase 1 (Trypanosoma brucei). In words: T. brucei hexokinase 1 inhibition, single-dose recheck – biochemical, DPI cherry-picked primary actives, confirmation (AID 2560).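 Also: 0% and 100% set by the maximum and minimum signal control wells on each plate.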 Particulars: recombinant TbHK1, G6PDH-coupled NADH A340 absorbance; at 10 µM; hits give high values. Summed up: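 Material: T. brucei hexokinase 1, G6PDH-coupled | Medium: Mg2+, NAD+ and G6PDH coupling mix | Also added: Glucose 0.5 mM plus ATP 0.35 mM | Schedule: Enzyme reaction 2 h at room temperature | Measured by: NADH absorbance at 340 nm after 50 mM EDTA stop | Replication: Duplicate measurements per compound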
`COc1cccc(/C=N/Nc2ncc(C(F)(F)F)cc2Cl)c1O`: the inhibition was -10.9%.
For `COC(=O)C1CCN(CC(N)=O)CC1` the value was 5.76%; for `CC1(C)CC(=O)C=C(NCCCNC2CCCCC2)C1`, 2.17%.
`O=C(CN1C(=O)C2C3C=CC(C3)C2C1=O)NCCc1ccccc1Cl` (centres undefined): the inhibition was -0.0219%.
